Measurements taken from ChEMBL document CHEMBL4477192, “Laxitextines A and B, Cyathane Xylosides from the Tropical Fungus Laxitextum incrustatum” (J Nat Prod, 2016).
≈ marks a conversion by molar mass, not a printed value. Calls of active or inactive are those of the source. The rule behind the calls is not given here.

Key:
Staphylococcus aureus [1] = experiment: Antimicrobial activity against Methicillin-resistant Staphylococcus aureus DSM 1182 at 20 uL of 1 mg/ml compound solution after 24 to 48 hrs by serial dilution method; type: functional
Bacillus subtilis = experiment: Antimicrobial activity against Bacillus subtilis DSM 10 after 24 to 48 hrs by serial dilution method; type: functional
A-431 = experiment: Antiproliferative activity against human A431 cells after 5 days by MTT assay; type: functional, cell-based; details: A-431, 120 h
In short: (§1)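 Serial dilution in 96-well tissue-culture plates starting from 3.0 μL of 1 mg/mL stock. L929 grown in DMEM; MCF-7 and A431 in RPMI; each with 10% FBS. Incubation at 37 °C under 5% CO2 for 5 days. Methanol as negative control, epothilone A as positive control. IC50 in μM.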

Staphylococcus aureus [2] = details: DSM 1182
Staphylococcus aureus [3] = experiment: Antimicrobial activity against Staphylococcus aureus DSM 346 at 20 uL of 1 mg/ml compound solution after 24 to 48 hrs by serial dilution method; type: functional
Staphylococcus aureus [4] = experiment: Antimicrobial activity against Staphylococcus aureus DSM 346 at 2 uL of 1 mg/ml compound solution after 24 to 48 hrs by serial dilution method; type: functional
L929 = experiment: Antiproliferative activity against mouse L929 cells after 5 days by MTT assay; type: functional, cell-based; details: L929, 120 h; in short: as §1
HUVEC = experiment: Antiproliferative activity against HUVEC after 5 days by MTT assay; type: functional, cell-based; details: Homo sapiens, 120 h
MCF7 = experiment: Antiproliferative activity against human MCF7 cells after 5 days by MTT assay; type: functional, cell-based; details: MCF7, 120 h; in short: as §1
Staphylococcus aureus [5] = experiment: microbe, parasite or virus in culture; details: DSM 1182

| Compound | MIC (Staphylococcus aureus [1]) [µM] | MIC (Bacillus subtilis) [µM] | IC50 (A-431) [µM] | MIC (Staphylococcus aureus [2]) | MIC (Staphylococcus aureus [3]) | MIC (Staphylococcus aureus [4]) | IC50 (L929) [µM] | IC50 (HUVEC) [µM] | IC50 (MCF7) [µM] | MIC (Staphylococcus aureus [5]) [µg/mL] |
| --- | --- | --- | --- | --- | --- | --- | --- | --- | --- | --- |
| CC(C)C1=C2[C@H]3CC[C@@H]4[C@@H]5O[C@]6(O)[C@@]7(O)[C@@H](OC[C@]6(O)O5)O[C@@H]([C@@H]47)[C@]3(C)CC[C@@]2(C)CC1 | 140 (≈ 62.8 µg/mL) | 37.4 (≈ 16.8 µg/mL) | 4.9 | inactive | 15.7 µg/mL | inactive | 16.1 | 3.6 | 2 |  |
| CC(C)C1=C2[C@H]3CC[C@@H]4CO[C@@]5(O)[C@H](O)CO[C@H]6O[C@@H]([C@@H]4[C@]65O)[C@]3(C)CC[C@@]2(C)CC1 | 17.9 (≈ 7.78 µg/mL) | 76.7 (≈ 33.3 µg/mL) | 5.8 | inactive | 17.9 µM | 6.6 µg/mL (≈ 15.2 µM) | 17.3 | 4.8 | 2.3 |  |
| CN[C@H](CC(C)C)C(=O)N[C@H]1C(=O)N[C@@H](CC(N)=O)C(=O)N[C@H]2C(=O)N[C@H]3C(=O)N[C@H](C(=O)N[C@H](C(=O)O)c4cc(O)cc(O)c4-c4cc3ccc4O)[C@H](O)c3ccc(c(Cl)c3)Oc3cc2cc(c3O[C@@H]2O[C@H](CO)[C@@H](O)[C@H](O)[C@H]2O[C@H]2C[C@](C)(N)[C@H](O)[C@H](C)O2)Oc2ccc(cc2Cl)[C@H]1O [VANCOMYCIN] |  |  |  |  |  |  |  |  |  | 1.6 (≈ 1.1 µM) |
